# Results pooled from the literature.
# Protocols differ between the studies behind these lines.
# Target: Muscle, skeletal receptor tyrosine-protein kinase (MUSK, Homo sapiens, UniProt O15146)
# Residues used in one study (O15146 24-869): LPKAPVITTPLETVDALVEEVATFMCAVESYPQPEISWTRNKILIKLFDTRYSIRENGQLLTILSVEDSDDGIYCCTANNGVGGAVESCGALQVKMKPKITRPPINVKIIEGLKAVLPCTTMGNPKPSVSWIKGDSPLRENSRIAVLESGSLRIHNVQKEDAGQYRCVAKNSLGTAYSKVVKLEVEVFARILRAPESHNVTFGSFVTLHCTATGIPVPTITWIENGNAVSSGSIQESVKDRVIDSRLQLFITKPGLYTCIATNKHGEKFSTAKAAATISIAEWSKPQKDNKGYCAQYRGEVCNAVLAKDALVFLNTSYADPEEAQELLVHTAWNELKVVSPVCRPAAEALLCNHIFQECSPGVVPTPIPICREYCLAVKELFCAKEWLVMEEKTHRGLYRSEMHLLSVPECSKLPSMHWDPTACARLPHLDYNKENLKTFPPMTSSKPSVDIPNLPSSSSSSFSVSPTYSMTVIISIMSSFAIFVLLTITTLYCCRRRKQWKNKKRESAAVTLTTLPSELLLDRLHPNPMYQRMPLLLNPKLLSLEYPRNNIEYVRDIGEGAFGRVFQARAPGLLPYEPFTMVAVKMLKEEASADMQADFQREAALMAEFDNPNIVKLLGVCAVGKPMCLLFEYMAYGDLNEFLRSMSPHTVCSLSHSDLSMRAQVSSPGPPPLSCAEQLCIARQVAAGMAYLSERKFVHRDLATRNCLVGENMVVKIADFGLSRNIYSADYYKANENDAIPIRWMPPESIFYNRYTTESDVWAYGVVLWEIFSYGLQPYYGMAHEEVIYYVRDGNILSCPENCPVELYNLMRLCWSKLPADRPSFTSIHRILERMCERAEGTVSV
SMILES,effect on,action,technique,concentration,quantity,value
O=C(NC[C@@H]1[C@H]2CN(C(=O)OCc3cc(C(F)(F)F)cc(C(F)(F)F)c3)C[C@@H]12)c1ccc2[nH]nnc2c1,cell-free assay,,competition with immobilised ligand,1 µM,remaining binding,77%
COc1cc(Cl)c(C(=O)N[C@@H](CN[C@H]2CC[C@@H](N)CC2)Cc2ccc(C#N)cc2)cc1-c1ccc(CN[C@H](C)c2ccc(C)cc2)o1,enzyme activity,inhibitor,,1 µM,remaining activity,84%
CNC(=O)c1cc(Oc2ccc(NC(=O)Nc3ccc(Cl)c(C(F)(F)F)c3)cc2)ccn1,enzyme activity,inhibitor,,0.3 µM,inhibition,77%
C[C@@H]1CN(c2cc(-c3nn(C)c4ccc(OC5(C)CC5)cc34)ncn2)C[C@H](C)O1,cell-free assay,,competition with immobilised ligand,1 µM,remaining binding,92%
Cc1cc(NC(=O)c2cccc3cc(-c4cccc5[nH]nc(N)c45)ccc23)ccc1F,enzyme activity,inhibitor,,0.1 µM,activity vs control,99%
CNCc1ccccc1-c1csc([C@H](C)Nc2nc(C)nc3cc(OC)c(OC)cc23)c1,cell-free assay,,competition with immobilised ligand,1 µM,remaining binding,90%
CC(C)(C)c1nc(-c2cccc(NS(=O)(=O)c3c(F)cccc3F)c2F)c(-c2ccnc(N)n2)s1,enzyme activity,inhibitor,radiometric,1 µM,remaining activity,113%
Cc1ccc(NC(=O)c2ccc(C)c(C(F)(F)F)c2)cc1C#Cc1nn(C2CCC(O)CC2)c2ncnc(N)c12 (stereo not drawn),cell-free assay,,,10 µM,remaining signal,70%
O=C(O)[C@@H]1[C@@H](Cn2nnc3ccccc3c2=O)CC[C@H]1C(=O)c1ccc(OCCC2CCOCC2)cc1,cell-free assay,,competition with immobilised ligand,1 µM,remaining binding,100%
O=C1NC(=O)c2cc(Nc3ccc(F)cc3)c(Nc3ccc(F)cc3)cc21,cell-free assay,,,0.5 µM,remaining signal,90.2%
CC(C)(O)[C@H]1CC[C@H](Nc2ccc3ncc(-c4cccc(C(F)(F)F)c4)n3n2)CC1,enzyme activity,inhibitor,,1 µM,remaining activity,23.7%
CC(=O)C1=C(C)N(c2cccc(C(F)(F)F)c2)C(=O)N[C@@H]1c1ccc(C#N)nc1,cell-free assay,,competition with immobilised ligand,1 µM,remaining binding,100%
O=C(Nc1cnn(-c2csc(C(=O)NC3COC3)c2)c1)Nc1c(F)cccc1Cl,enzyme activity,inhibitor,,5 µM,remaining activity,86.8%
COc1cc(C)c(Sc2cnc(NC(=O)c3ccc(N4CCN(CCCCCCCNC(=O)COc5cccc6c5C(=O)N(C5CCC(=O)NC5=O)C6=O)CC4)cc3)s2)cc1C(=O)N1CCN(C(C)=O)CC1 (stereo not drawn),cell-free assay,,,1 µM,inhibition,> 90%
O=C(NCCCC1CCCCC1)c1ccc(CNC(=O)c2cnn(-c3ccccc3)c2C(F)(F)F)cc1,cell-free assay,,competition with immobilised ligand,0.1 µM,remaining binding,100%
CC/C(=N\NC(=O)NCc1cccc(O)c1)c1ccc(O)c(C)c1O,enzyme activity,inhibitor,,0.1 µM,inhibition,-3.4%
C[C@H](NC(=O)c1cnc2n1[C@](C)(Cc1ccc(C#N)cc1)C(=O)N2c1cc(Cl)c(F)c(Cl)c1)C(=O)NC1(c2ccccn2)CC1,cell-free assay,,competition with immobilised ligand,1 µM,remaining binding,100%
Cc1ccc(Nc2nccc(N(C)c3ccc4c(C)n(C)nc4c3)n2)cc1S(N)(=O)=O,enzyme activity,inhibitor,,0.3 µM,inhibition,75%
Oc1cccc(-c2nc(N3CCOCC3)c3oc4ncccc4c3n2)c1,cell-free assay,,,0.5 µM,remaining signal,87.8%
COc1cc2ncnc(Nc3ccc(Oc4ccccc4)c(C)c3C)c2cc1OC,enzyme activity,inhibitor,,1 µM,inhibition,-2%
c1ccc(N2CCN(Cc3nc4ccccc4[nH]3)CC2)nc1,binding,,competition with immobilised ligand,1 µM,remaining binding,100%
CCCS(=O)(=O)Nc1ccc(F)c(C(=O)c2c[nH]c3ncc(-c4ccc(Cl)cc4)cc23)c1F,enzyme activity,inhibitor,,1 µM,inhibition,< 10%
CCN(CC)CCNC(=O)c1c(C)[nH]c(/C=C2\C(=O)Nc3ccc(F)cc32)c1C,enzyme activity,inhibitor,,10 µM,inhibition,90%
CCCOc1ccc(OC)c(F)c1C(=O)c1ccc(C(=O)N[C@@H]2CNC[C@H]2NC(=O)c2ccc3[nH]ncc3c2)cc1,enzyme activity,inhibitor,,0.75 µM,remaining activity,13%
